Measured values reported in ChEMBL document CHEMBL4266040, “Structure-Based Engineering of Irreversible Inhibitors against Histone Lysine Demethylase KDM5A” (J Med Chem, 2018).
Activity calls are given as the source filed them. No cut-off for these calls is given here.

What was measured:
MCF7 [1] = assay: Inhibition of KDM5 human MCF7 cells assessed as up-regulation of MT1F mRNA expression at 1 to 5 uM after 48 hrs by RT-qPCR assay relative to control; assay type: cell-based
In short: (§1)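 MCF7 cells treated with compound or DMSO for 48 h; target mRNA quantified by real-time RT-PCR; biological triplicates.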

MCF7 [2] = assay: Inhibition of KDM5 human MCF7 cells assessed as up-regulation of STING protein expression at 1 to 5 uM after 48 hrs by Western blot analysis relative to control; assay type: cell-based
In short: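 MCF7 cells treated with compound or 0.1% DMSO for 30 or 48 h; total cell lysates analysed by Western blot with specific antibodies.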

[3] = molecular target: Lysine-specific demethylase 5A (Homo sapiens, UniProt P29375); assay: Inhibition of KDM5A in human BT474 cells assessed as effect on H3K4me3 methylation levels up to 5 uM after 48 hrs by immunocytochemistry
Chain of Lysine-specific demethylase 5A (P29375 whole entry): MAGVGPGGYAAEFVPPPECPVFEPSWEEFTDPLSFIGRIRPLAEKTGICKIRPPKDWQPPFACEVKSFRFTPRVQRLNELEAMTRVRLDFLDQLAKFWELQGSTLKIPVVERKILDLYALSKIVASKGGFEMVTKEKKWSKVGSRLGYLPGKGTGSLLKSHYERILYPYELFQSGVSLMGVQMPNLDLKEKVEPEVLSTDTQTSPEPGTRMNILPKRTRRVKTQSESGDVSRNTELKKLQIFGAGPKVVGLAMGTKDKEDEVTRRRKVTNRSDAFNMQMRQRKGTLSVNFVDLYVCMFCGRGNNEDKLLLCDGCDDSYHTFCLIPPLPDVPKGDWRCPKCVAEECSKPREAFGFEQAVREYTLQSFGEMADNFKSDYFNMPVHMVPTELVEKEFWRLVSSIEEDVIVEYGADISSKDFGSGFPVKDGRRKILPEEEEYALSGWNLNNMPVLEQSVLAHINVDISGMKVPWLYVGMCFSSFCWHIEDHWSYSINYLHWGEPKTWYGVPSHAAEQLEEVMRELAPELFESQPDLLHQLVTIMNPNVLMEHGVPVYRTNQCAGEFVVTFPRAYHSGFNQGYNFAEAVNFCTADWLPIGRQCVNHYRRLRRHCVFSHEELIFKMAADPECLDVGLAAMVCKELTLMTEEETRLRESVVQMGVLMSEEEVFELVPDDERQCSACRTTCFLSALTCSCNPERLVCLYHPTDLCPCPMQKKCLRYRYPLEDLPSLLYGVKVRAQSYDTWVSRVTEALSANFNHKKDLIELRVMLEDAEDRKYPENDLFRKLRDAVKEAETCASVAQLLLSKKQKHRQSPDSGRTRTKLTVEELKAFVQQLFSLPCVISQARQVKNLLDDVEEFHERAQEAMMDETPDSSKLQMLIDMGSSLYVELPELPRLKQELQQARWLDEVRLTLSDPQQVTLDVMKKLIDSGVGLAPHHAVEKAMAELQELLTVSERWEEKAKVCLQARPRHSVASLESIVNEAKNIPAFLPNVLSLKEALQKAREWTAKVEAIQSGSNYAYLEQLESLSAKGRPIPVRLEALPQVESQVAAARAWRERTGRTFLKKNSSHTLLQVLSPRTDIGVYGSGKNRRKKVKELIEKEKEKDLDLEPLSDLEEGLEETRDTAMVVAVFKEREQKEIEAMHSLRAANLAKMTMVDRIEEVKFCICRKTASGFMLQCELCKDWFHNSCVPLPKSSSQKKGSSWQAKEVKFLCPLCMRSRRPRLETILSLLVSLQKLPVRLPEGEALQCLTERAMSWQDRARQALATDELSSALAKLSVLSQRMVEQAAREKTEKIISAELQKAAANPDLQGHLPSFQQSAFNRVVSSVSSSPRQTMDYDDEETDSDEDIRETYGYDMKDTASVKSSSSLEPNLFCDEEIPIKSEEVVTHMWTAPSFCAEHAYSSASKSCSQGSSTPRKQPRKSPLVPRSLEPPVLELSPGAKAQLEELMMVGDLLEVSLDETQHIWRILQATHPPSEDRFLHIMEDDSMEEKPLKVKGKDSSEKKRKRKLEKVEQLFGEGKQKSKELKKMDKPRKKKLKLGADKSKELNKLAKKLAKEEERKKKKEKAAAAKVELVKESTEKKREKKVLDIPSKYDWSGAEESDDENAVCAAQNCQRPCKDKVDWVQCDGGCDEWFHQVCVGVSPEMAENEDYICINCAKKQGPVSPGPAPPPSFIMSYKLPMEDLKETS

BT-474 [4] = assay: Growth inhibition of human BT474 cells at 0.11 to 3.5 uM after 12 days by IncuCyte live cell imaging method; assay type: functional, cell-based
In short: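 BT474 cells grown with compound; percent confluence tracked by IncuCyte live-cell imaging every 4 h over 300 h.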

MCF7 [5] = assay: Inhibition of KDM5 human MCF7 cells assessed as up-regulation of MT1H mRNA expression at 1 to 5 uM after 48 hrs by RT-qPCR assay relative to control; assay type: cell-based; in short: as §1
MCF7 [6] = assay: Inhibition of KDM5 human MCF7 cells assessed as up-regulation of STING mRNA expression at 1 to 5 uM after 48 hrs by RT-qPCR assay relative to control; assay type: cell-based; in short: as §1
HEK-293T = assay: Cytotoxicity against HEK293T cells assessed as cell killing at 5 to 10 uM after 24 hrs by bright-field microscopy; assay type: cell-based; details: human
[7] = Drug uptake in human BT474 cells at 2.5 uM after 24 hrs by LC-MS/MS analysis; assay type: ADME, cell-based; details: bt-474, 24 h
In short: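 Compound incubated with BT474 cells for 24 h; cells lysed and compound level in the extract determined.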

BT-474 [8] = assay: Cytotoxicity against human BT474 cells assessed as reduction in cell viability at >5 uM after 24 hrs by celltiter glo assay; assay type: functional, cell-based
In short: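 BT474 cells treated with compound; viability read by CellTiter-Glo luminescence 24 h after treatment.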

[9] = Metabolic stability in human BT474 cell culture media assessed as parent compound remaining at 10 uM after 24 hrs by LC-MS/MS analysis; assay type: physicochemical; details: read-out: Stability
MDA-MB-231 = assay: Cytotoxicity against human MDA-MB-231 cells assessed as cell killing at 5 to 10 uM after 24 hrs by bright-field microscopy; assay type: functional, cell-based
MCF7 [10] = assay: Cytotoxicity against human MCF7 cells assessed as cell killing at 5 to 10 uM after 24 hrs by bright-field microscopy; assay type: functional, cell-based
[11] = Effective permeability of the compound at pH 7.4 by PAMPA; assay type: ADME; details: read-out: Peff
In short: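 PAMPA with a lipid/dodecane artificial membrane and pH 7.4 buffer in donor and acceptor wells. Compounds diluted from 10 mM DMSO stock to 0.05 mM final, 0.5% DMSO. Donor stirred during a 30 min permeation at room temperature. Donor and acceptor concentrations read by UV. Permeability given in 10−6 cm s−1: >100 high, 10–100 moderate, <10 low.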

SMILES: CC(C)OC(=O)c1ccnc2cc(C(OCCN3CCCCC3)c3cccc(NC(=O)/C=C/CN(C)C)c3)sc12 (stereo not drawn)
- fold change (FC) (MCF7 [1]): < 2
- fold change (FC) (MCF7 [2]): < 2
- inhibition [3]: inactive
- growth inhibition (GI) (BT-474 [4]): inactive
- fold change (FC) (MCF7 [5]): < 2
- fold change (FC) (MCF7 [6]): < 2
- Activity (HEK-293T): Toxic
- Drug uptake [7]: Active
- Activity (BT-474 [8]): Active
- remaining at 24 h, 10 µM [9]: 80%
- Activity (MDA-MB-231): Active
- Activity (MCF7 [10]): Active
- Papp [11]: 71.4 ×10⁻⁶ cm/s
